From ChEMBL document CHEMBL1152628, “Synthesis and antioxidant properties of new chromone derivatives” (Bioorg Med Chem, 2009)
Calls of active or inactive are those of the source. No cut-off for these calls is given here.

Experiments:
[1] = Antioxidant activity assessed as superoxide radical scavenging activity by NBT dye reduction assay; format: functional
Procedure, shortened: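 Superoxide generated by the NADH/PMS system. Scavenging read as inhibition (%) of O2•−-driven NBT reduction to diformazan at 560 nm. Tiron was the positive control. IC50 given as mean ± SE, five experiments in triplicate.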

[2] = Antioxidant activity assessed as hydrogen peroxide scavenging activity by lucigenin oxidation assay; format: functional
Procedure, shortened: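 H2O2 scavenging followed as inhibition (%) of H2O2-induced lucigenin oxidation on a microplate reader. Ascorbic acid was the positive control. IC50 reported as mean ± SE from five experiments, each in triplicate.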

[3] = Antioxidant activity assessed as singlet oxygen scavenging activity by fluorescent rhodamine formation assay; format: functional
Procedure, shortened: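 Singlet oxygen scavenging monitored as inhibition (%) of 1O2-induced oxidation of non-fluorescent dihydrorhodamine to fluorescent rhodamine. Ascorbic acid was the positive control. IC50 given as mean ± SE, five experiments in triplicate.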

[4] = Antioxidant activity assessed as hypochlorous acid scavenging activity by fluorescent rhodamine formation assay; format: functional
Procedure, shortened: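 Fluorescent assay of HOCl-induced dihydrorhodamine oxidation to rhodamine, with HOCl from 1% (m/v) NaOCl adjusted to pH 6.2 with 10% H2SO4. Lipoic acid was the positive control. IC50 (mean ± SE) comes from % inhibition, five experiments in triplicate.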

[5] = Antioxidant activity assessed as peroxyl radical scavenging activity by measuring oxygen radical absorbance capacity; format: functional; design: reference not given here
[6] = Antioxidant activity assessed as nitric oxide scavenging activity by fluorescent triazofluorescein formation assay; format: functional
Procedure, shortened: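 NO scavenging measured as inhibition (%) of NO-induced oxidation of non-fluorescent DAF-2 to fluorescent triazolofluorescein. Rutin was the positive control. IC50 given as mean ± SE, five experiments in triplicate.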

[7] = Antioxidant activity assessed as peroxynitrite scavenging activity in absence of NaHCO3 by fluorescent rhodamine formation assay; format: functional
[8] = Antioxidant activity assessed as peroxynitrite scavenging activity in presence of NaHCO3 by fluorescent rhodamine formation assay; format: functional
[9] = Reducing activity assessed as reduction of ferric ion by reducing power assay
Procedure, shortened: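 Compounds in 1:4 water/DMSO were mixed with 0.2 M phosphate buffer pH 6.6 and 1% w/v K3Fe(CN)6, then held 20 min at 50 °C. After 10% w/v TCA and centrifugation (10 min, 3000 g), the supernatant was diluted with water plus 0.1% w/v FeCl3 and read at 700 nm. Ascorbic acid was the positive control. Values are mean ± SE of triplicates.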

[10] = Iron chelating activity assessed as Fe(2+)-compound complex formation at 10 uM by UV-Vis absorption spectroscopy; format: functional
Procedure, shortened: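 Iron chelation checked from changes in the UV–vis spectrum (300–600 nm) of a 10 µM (final) compound solution in 20 mM phosphate buffer, pH 7.2. Fe(II) was added sequentially to 0, 2, 4, 6, 8, 10, 12, 14 and 16 µM.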

[11] = Antioxidant activity assessed as hydrogen peroxide scavenging activity at 1 mM by lucigenin oxidation assay; format: functional
[12] = Antioxidant activity assessed as hypochlorous acid scavenging activity at 200 uM by fluorescent rhodamine formation assay; format: functional
Procedure, shortened: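 HOCl was made by bringing 1% (m/v) NaOCl to pH 6.2 with 10% H2SO4. Scavenging was read as inhibition (%) of HOCl-induced oxidation of dihydrorhodamine to fluorescent rhodamine. Value given as mean % at the highest tested concentration (200 µM). Five experiments in triplicate.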

Row | Structure (SMILES) | IC50 [1] | IC50 [2] | IC50 [3] | IC50 [4] | IC50 [6] | IC50 [7] | IC50 [8] | Activity [5] | Activity [9] | Activity [10] | Activity [11] | Activity [12]
1 | O=C(c1ccc(O)c(O)c1)c1c(-c2ccc(O)c(O)c2)oc2cc(O)cc(O)c2c1=O | 19.5 µM | 367 µM | 43 µM | 2.29 µM | 3.62 µM | 0.66 µM | 1.97 µM | 4.32 | Active | – | – | –
2 | CCCCCCCCCCc1c(-c2ccc(O)c(O)c2)oc2cc(O)cc(O)c2c1=O | 78 µM | 236 µM | 7.9 µM | 1.7 µM | 4.85 µM | 0.83 µM | 1.82 µM | 1.63 | – | – | – | –
3 | CCCCCCc1c(-c2ccc(O)c(O)c2)oc2cc(O)cc(O)c2c1=O | 62.8 µM | 348 µM | 58.6 µM | 2.49 µM | 3.29 µM | 1.48 µM | 1.8 µM | 2 | Active | – | – | –
4 | O=C1O[C@H]([C@@H](O)CO)C(O)=C1O [ASCORBIC ACID] | – | 567 µM | 10.2 µM | – | – | – | – | 0.405 | Active | – | – | –
5 | O=C(O)CCCCC1CCSS1 (stereo not drawn) [LIPOIC ACID, ALPHA] | – | – | – | 1.95 µM | – | – | – | – | – | – | – | –
6 | C[C@@H]1O[C@@H](OC[C@H]2O[C@@H](Oc3c(-c4ccc(O)c(O)c4)oc4cc(O)cc(O)c4c3=O)[C@H](O)[C@@H](O)[C@@H]2O)[C@H](O)[C@H](O)[C@H]1O [RUTIN] | – | – | – | – | 1.17 µM | – | – | – | – | – | – | –
7 | O=c1c2ccccc2[se]n1-c1ccccc1 [EBSELEN] | – | – | – | – | – | 1 µM | 5.27 µM | – | – | – | – | –
8 | O=S(=O)(O)c1cc(O)c(O)c(S(=O)(=O)O)c1 [TIRON] | 288 µM | – | – | – | – | – | – | – | – | – | – | –

Now from value to compound, other results behind:

Row | IC50 [1] | IC50 [2] | IC50 [3] | IC50 [4] | IC50 [6] | IC50 [7] | IC50 [8] | Structure (SMILES) | Activity [5] | Activity [9] | Activity [10] | Activity [11] | Activity [12]
9 | 17.8 µM | 799 µM | 4.69 µM | 67.2 µM | 0.193 µM | 0.85 µM | 1.59 µM | O=c1cc(/C=C/c2ccc(O)c(O)c2)oc2c(O)c(O)ccc12 | 2.58 | Active | Active | – | –
10 | 51.8 µM | 502 µM | 61.8 µM | 1.45 µM | 2.72 µM | 0.6 µM | 1.24 µM | CCCCc1c(-c2ccc(O)c(O)c2)oc2cc(O)cc(O)c2c1=O | 2.66 | Active | – | – | –
11 | 26 µM | – | 9.95 µM | – | 0.254 µM | 0.59 µM | 2.08 µM | COc1ccc(/C=C/c2cc(=O)c3ccc(O)c(O)c3o2)cc1OC | 1.4 | Active | Active | 31% | 47%
12 | 20.8 µM | 702 µM | 7.97 µM | 4.67 µM | 0.368 µM | 1.21 µM | 0.93 µM | COc1ccc2c(=O)cc(/C=C/c3ccc(O)c(O)c3)oc2c1OC | 2.74 | Active | Active | – | –
